Columns and labels:
[1] = Antioxidant activity assessed as DPPH radical scavenging activity at 0.5 mg/ml after 180 mins; type: physicochemical; conditions: 3 h
In short: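 Compounds in absolute ethanol, serially diluted from 1 mg/mL, mixed 1:1 with […] in ethanol. Final range 0.016–0.5 mg/mL, 6 concentrations. Incubated at 37 °C in the dark, with decolourisation followed at 517 nm at several time intervals. % scavenged = (A vehicle control − A sample)/A control × 100. Quadruplicate; mean ± SD.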

[2] = test system: CCRF-CEM; assay: Cytotoxicity against human CCRF-CEM cells after 72 hrs by MTT assay; type: functional
In short: (§1)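 CCRF-CEM, HT-29, PC-3 and HTB-54 cells grown in RPMI 1640 with 10% foetal calf serum, 2 mM L-glutamine, penicillin/streptomycin, 10 mM HEPES (pH 7.4). Five concentrations, 0.01–100 μM, 72 h at 37 °C, 5% CO2; MTT read-out. GI50, TGI and LC50 versus untreated controls; at least 3 independent experiments in quadruplicate.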

[3] = test system: HT-29; assay: Cytotoxicity against human HT-29 cells after 72 hrs by MTT assay; type: functional; conditions: HT-29, 72 h; in short: as §1
[4] = Cytotoxicity against human BEAS2B cells after 72 hrs by MTT assay; type: cell-based, BEAS-2B; conditions: for GI50 at 72 h: BEAS2B cells; for LC50 / TGI: beas-2b, 72 h
In short: (§2)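 Non-malignant lines: 184B5 (normal breast) in Hams F-12/DMEM (50:50) with published supplements; BEAS-2B (bronchial epithelium) in Hams F-12/DMEM (50:50) with 10% foetal calf serum, 2 mM L-glutamine, penicillin/streptomycin. Compounds at five concentrations, 0.01–100 μM, 72 h, 37 °C, 5% CO2; MTT read-out. GI50, TGI, LC50 relative to untreated controls; ≥3 independent experiments in quadruplicate.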

[5] = test system: MCF7; assay: Cytotoxicity against human MCF7 cells after 72 hrs by MTT assay; type: functional; conditions: MCF7, 72 h; for CC50: read-out: LC50 (the source's name)
In short: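 MCF-7 cells grown in EMEM with 10% foetal calf serum, 2 mM L-glutamine, 100 units/mL penicillin, 100 µg/mL streptomycin. Exposed to five concentrations between 0.01 and 100 μM for 72 h, 37 °C, humidified 5% CO2; MTT read-out. GI50, TGI, LC50 relative to untreated controls; ≥3 independent experiments in quadruplicate.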

[6] = Cytotoxicity against human 184B5 cells after 72 hrs by MTT assay; type: cell-based; conditions: for GI50 at 72 h: 184B5 cells; for LC50 / TGI: 184b5, 72 h; in short: as §2
[7] = Antioxidant activity assessed as ABTS radical scavenging activity by measuring Trolox equivalent antioxidant capacity after 6 mins; type: physicochemical; conditions: 0.1 h
In short: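 ABTS dissolved in deionized water at 1 mg/mL, oxidised to radical cation with potassium persulfate (2.45 mM final), kept overnight at room temperature in dark, then diluted with 50% ethanol to A741 = 0.700 ± 0.02. Compound (1 mg/mL ethanol stock) added 1:10 (0.1 mg/mL); A741 decrease read after 6 min against 50% ethanol blank. Trolox positive control; quadruplicate; TEAC from calibration curve.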

[8] = Cytotoxicity against human PC3 cells after 72 hrs by MTT assay; type: functional; conditions: PC-3, 72 h; in short: as §1
[9] = Cytotoxicity against human HTB-54 cells after 72 hrs by MTT assay; type: functional; conditions: HTB-54, 72 h; for CC50: read-out: LC50 (the source's name); in short: as §1
[10] = Antioxidant activity assessed as ABTS radical scavenging activity at 0.1 mg/ml after 6 mins; type: physicochemical; conditions: 0.1 h
In short: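 Diluted with 50% ethanol to A741 0.700 ± 0.02. A741 decrease read after 6 min against a 50% ethanol blank. % scavenged relative to a vehicle-plus-radical control. Quadruplicate.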

## CC(C)COC(=O)Nc1ccc([Se]C#N)cc1
[1]
  inhibition (INH): 27.1%
[2]
  GI50: 9.3 µM
  LC50: 68.7 µM
  TGI: 38.3 µM
[3]
  GI50: 8.1 µM
  LC50: 63.7 µM
  TGI: 31.3 µM
[4]
  GI50 at 72 h: 26.9 µM
  LC50: 72.1 µM
  TGI: 49.5 µM
[5]
  GI50: 18.1 µM
  TGI: 45.5 µM
  CC50: 73 µM
[6]
  GI50 at 72 h: 5.8 µM
  LC50: 60.9 µM
  TGI: 21.6 µM
[7]
  Activity: 5.09 µg/µL
[8]
  GI50: 21.6 µM
  LC50 (concentration causing 50% net cell kill): 73 µM
  TGI: 47.3 µM
[9]
  GI50: 27.1 µM
  TGI: 51.2 µM
  CC50: 75.4 µM

## N#C[Se]c1ccc(NC(=O)Oc2ccc(Cl)cc2)cc1
[2]
  GI50: 18.3 µM
  LC50: 71.8 µM
  TGI: 45.1 µM
[3]
  GI50: 11.8 µM
  LC50: 68.7 µM
  TGI: 40.3 µM
[4]
  GI50 at 72 h: 9.3 µM
  LC50: 68.7 µM
  TGI: 38 µM
[5]
  GI50: 6 µM
  TGI: 26.3 µM
  CC50: 63.6 µM
[6]
  GI50 at 72 h: 5.6 µM
  LC50: 59.8 µM
  TGI: 19.9 µM
[10]
  inhibition (INH): > 25%
[7]
  Activity: 37.6 µg/µL
[8]
  GI50: 6.4 µM
  LC50 (concentration causing 50% net cell kill): 57.9 µM
  TGI: 18.7 µM
[9]
  GI50: 13.8 µM
  TGI: 41.4 µM
  CC50: 69 µM

## N#C[Se]c1ccc(NC(=O)OCC2c3ccccc3-c3ccccc32)cc1
[1]
  inhibition (INH): > 25%
[2]
  GI50: 7.5 µM
  LC50: 66.7 µM
  TGI: 34.2 µM
[3]
  GI50: 15.5 µM
  LC50: 70.2 µM
  TGI: 42.8 µM
[4]
  GI50 at 72 h: 7.9 µM
  LC50: 68.2 µM
  TGI: 38.4 µM
[5]
  GI50: 7.6 µM
  TGI: 34.6 µM
  CC50: 67 µM
[6]
  GI50 at 72 h: 5.5 µM
  LC50: 62.5 µM
  TGI: 25.8 µM
[7]
  Activity: 7.02 µg/µL
[8]
  GI50: 2 µM
  LC50 (concentration causing 50% net cell kill): 70 µM
  TGI: 34.3 µM
[9]
  GI50: 23.8 µM
  TGI: 48.4 µM
  CC50: 73 µM

## O=C(Nc1ccc([Se][Se]c2ccc(NC(=O)Oc3ccccc3)cc2)cc1)Oc1ccccc1
[1]
  inhibition (INH): 66.9%
[2]
  GI50: 22.4 µM
  LC50: 73.7 µM
  TGI: 48.1 µM
[3]
  GI50: 13 µM
  LC50: 70.2 µM
  TGI: 41.6 µM
[4]
  GI50 at 72 h: 1.4 µM
  LC50: 50.7 µM
  TGI: 8.6 µM
[5]
  GI50: 8 µM
  TGI: 36.7 µM
  CC50: 69 µM
[6]
  GI50 at 72 h: 4.5 µM
  LC50: 48.9 µM
  TGI: 9 µM
[8]
  GI50: 5.3 µM
  LC50 (concentration causing 50% net cell kill): 62.9 µM
  TGI: 27.2 µM
[9]
  GI50: 22.7 µM
  TGI: 56.2 µM
  CC50: 89.8 µM

## N#C[Se]c1ccc(NC(=O)Oc2ccc(F)cc2)cc1
[2]
  GI50: 12.6 µM
  LC50: 71.1 µM
  TGI: 41.9 µM
[3]
  GI50: 8.8 µM
  LC50: 66.5 µM
  TGI: 37.6 µM
[4]
  GI50 at 72 h: 19.8 µM
  LC50: 71.4 µM
  TGI: 45.6 µM
[5]
  GI50: 8.3 µM
  TGI: 33.3 µM
  CC50: 65.7 µM
[6]
  GI50 at 72 h: 6.9 µM
  LC50: 64.4 µM
  TGI: 29.5 µM
[10]
  inhibition (INH): > 25%
[7]
  Activity: 20.8 µg/µL
[8]
  GI50: 11.8 µM
  LC50 (concentration causing 50% net cell kill): 69 µM
  TGI: 40.4 µM
[9]
  GI50: 25 µM
  TGI: 48.4 µM
  CC50: 71.9 µM

## CCCCCCOC(=O)Nc1ccc([Se]C#N)cc1
[1]
  inhibition (INH): > 25%
[2]
  GI50: 19.7 µM
  LC50: 72.7 µM
  TGI: 46.2 µM
[3]
  GI50: 10.7 µM
  LC50: 69.9 µM
  TGI: 40.3 µM
[4]
  GI50 at 72 h: 2.8 µM
  LC50: 68 µM
  TGI: 35.9 µM
[5]
  GI50: 6.6 µM
  TGI: 30.5 µM
  CC50: 63.9 µM
[6]
  GI50 at 72 h: 4.6 µM
  LC50: 60.1 µM
  TGI: 20 µM
[8]
  GI50: 17.3 µM
  LC50 (concentration causing 50% net cell kill): 72 µM
  TGI: 44.6 µM
[9]
  GI50: 23.6 µM
  TGI: 48.5 µM
  CC50: 73 µM
